Consider 29 substances from article PMC3870591 (Human immunology, 2013).

Marks after values point to notes of the source that are not given here.

For assay [1], the target named is DRB1*11:01 (Homo sapiens, UniProt P01903+P01911, A100R/A169T/A87E/I96F/K41T/L162R/M171V/P40S/Q125H/Q178H/Q39Y/Q99D/R42S/S66Y/T262R/V115G/W38E). As to the kind of experiment: REVEAL MHC-peptide binding assay. The conditions noted are these: HLA DRB1*11:01; percentage of signal of positive control peptide. The essentials: (§1)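 Overlapping 15-mer peptides (3-residue offset) spanning brown shrimp tropomyosin (Q3Y8M6) were tested in the REVEAL assay. It detects peptide-stabilised, natively folded MHC class II complexes via a labeled antibody. Scores at 0 and 24 h are expressed as % of signal from an allele-specific known T-cell epitope positive control. An intermediate-affinity control peptide verified assay performance. A score of ≥10% counted as a good binder.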

Assay [2] concerns the target DQA1*03:01; DQB1*03:02 (Homo sapiens, UniProt P01909+P01920, A209T/A45G/C70Q/D89A/DUP78-78/E183D/E77G/F237L/G63E/H199R/I129T/K197E/L178F/L74F/L98V/Q57E/Q76R/S185I/S97I/T217I/T49S/V73L/Y58L). As to the kind of experiment: REVEAL MHC-peptide binding assay. The following applies: HLA DQB1*03:02; percentage of signal of positive control peptide. The essentials:
as §1

Assay [3] has as its target DRB1*15:01 (Homo sapiens, UniProt P01903+P01911). As to the kind of experiment: REVEAL MHC-peptide binding assay. The conditions noted are these: HLA DRB1*15:01; percentage of signal of positive control peptide. The procedure, abridged: as §1
Assay [4] addresses DQA1*01:01; DQB1*05:01 (Homo sapiens, UniProt P01909+P01920, A157S/A45G/A70V/C70R/D89V/E106S/E118A/E183D/E77G/F83G/G63E/H151Q/H199R/H252R/H253Q/I129T/I235V/I88M/INS77G/K197Q/L107V/L117V/L119Y/L178F/L71W/L74F/L85Q/L91A/L98M/M46L/N214S/P87R/Q116E/Q256R/Q57E/Q76K/R102G/R240Q/R75S/R78G/S102Y/S185I/S41F/S97I/T103A/T109R/T121G/T122I/T172A/T86R/V148I/V68A/V73E/Y34C/Y58G/Y62H). As to the kind of experiment: REVEAL MHC-peptide binding assay. The following applies: HLA DQB1*05:01; percentage of signal of positive control peptide. The essentials:
as §1

Assay [5] concerns the target DRB1*13:01 (Homo sapiens, UniProt P01903+P01911, A100E/A169T/K41T/L162R/M171V/P40S/Q125H/Q178H/Q39Y/Q99D/R42S/S66N/T262R/W38E/Y61H). As to the kind of experiment: REVEAL MHC-peptide binding assay. The following applies: HLA DRB1*13:01; percentage of signal of positive control peptide. The procedure, abridged:
as §1

The target of assay [6] is DRB1*04:01 (Homo sapiens, UniProt P01903+P01911, A100K/A169T/F76Y/I96L/K127E/L162R/M171V/N62H/P40V/Q125Y/R42H/S133A/S149N/S66Y/V115G/V209L/W38E). In words: REVEAL MHC-peptide binding assay. The following applies: HLA DRB1*04:01; percentage of signal of positive control peptide. The procedure, abridged:
as §1

For assay [7], the target named is DRB1*03:01 (Homo sapiens, UniProt P01903+P01911, A100K/A102G/A103R/A169T/F55Y/I96L/K41T/L162R/M171V/P40S/Q125H/Q178H/Q39Y/R42S/S66N/T106N/T262R/W38E/Y61H). In words: REVEAL MHC-peptide binding assay. The conditions noted are these: HLA DRB1*03:01; percentage of signal of positive control peptide. The essentials: as §1
In assay [8] the target is DQA1*05:01; DQB1*02:01 (Homo sapiens, UniProt P01909+P01920, A45G/A70V/D89A/E106A/E77G/E98D/H199R/L107V/N214S/P84L/P87L/T103K/T109R/T172A/T60S/V78E/V99I/Y58L/Y62S/Y69I/Y79F). As to the kind of experiment: REVEAL MHC-peptide binding assay. The conditions noted are these: HLA DQB1*02:01; percentage of signal of positive control peptide. The procedure, abridged:
as §1

For assay [9], the target named is DRB1*07:01 (Homo sapiens, UniProt P01903+P01911, A100R/A102G/A103Q/D57E/D86V/E43K/F76Y/K127E/L162R/M171V/P40G/Q125H/Q99D/R33Q/R42Y/R54Q/S133A/S66F/T210M/V115G/Y107V/Y59L/Y89S). In words: REVEAL MHC-peptide binding assay. The following applies: HLA DRB1*07:01; percentage of signal of positive control peptide. The procedure, abridged:
as §1

Assay [10] deals with MHC class II alleles. As to the kind of experiment: REVEAL MHC-peptide binding assay. More on the design: species or system human. The conditions noted are these: % of the positive control; allele not given. The essentials: as §1
In assay [11] the target is DRB1*09:01 (Homo sapiens, UniProt P01903+P01911, A100R/A103E/D57H/D86V/F55Y/F60I/F76Y/I96F/K127E/L162R/M171V/P40D/Q125H/Q99R/R33Q/R42F/S133A/S66N/T210M/V115G/W38K/Y107V/Y59G/Y89S). As to the kind of experiment: REVEAL MHC-peptide binding assay. The following applies: HLA DRB1*09:01; percentage of signal of positive control peptide. The procedure, abridged:
as §1

The target of assay [12] is DRB1*10:01 (Homo sapiens, UniProt P01903+P01911, A100R/A169T/D57E/F55L/F60V/F69Y/F76Y/I96L/L162R/M171V/P40V/Q260P/Q39E/Q99R/R195Q/R42F/S149N/S66Y/T210M/V115G/V67A/W38E/Y59R/Y61H). As to the kind of experiment: REVEAL MHC-peptide binding assay. The following applies: HLA DRB1*10:01; percentage of signal of positive control peptide. The procedure, abridged:
as §1

Assay [13] relates to CD4 T cells. As to the kind of experiment: CFSE CD4 T cell proliferation assay. It counts as cell-based, human.
Assay [14] has as its system Peripheral blood mononuclear cells (PBMC). In words: Tritiated thymidine proliferation assay. It counts as cell-based, human.

For “1: tropomyosin-derived 15-mer MDAIKKKMQAMKLEK [Peptide 1]”, the Binding score in assay [1] is 18.74%; in assay [2], 35.20%; in assay [3], 14.02%.
Consider “2: tropomyosin-derived 15-mer IKKKMQAMKLEKDNA [Peptide 2]”, for which the Binding score in assay [4] turned out to be 13.94%; in [5], 26.06%.
On to “3: tropomyosin-derived 15-mer KMQAMKLEKDNAMDR [Peptide 3]”, for which, in [6], the Binding score was determined as 23.52%.
As for “4: tropomyosin-derived 15-mer AMKLEKDNAMDRADT [Peptide 4]”, the Binding score in [7] is reported as 74.69%.
“5: tropomyosin-derived 15-mer LEKDNAMDRADTLEQ [Peptide 5]” gave a Binding score in [7] of 66.31%.
Consider “7: tropomyosin-derived 15-mer MDRADTLEQQNKEAN [Peptide 7]”, for which the Binding score in assay [6] was 22.16%.
On to “8: tropomyosin-derived 15-mer ADTLEQQNKEANNRA [Peptide 8]”, for which the Binding score in assay [8] was found to be 20.74%.
Same read-out and setting: for “10: tropomyosin-derived 15-mer QNKEANNRAEKSEEE [Peptide 10]” the value was 25.17%.
Take “13: tropomyosin-derived 15-mer EKSEEEVHNLQKRMQ [Peptide 13]”: the Binding score in [9] is 26.79%.
In the case of “15: tropomyosin-derived 15-mer VHNLQKRMQQLENDL [Peptide 15]”, the Binding score in [1] is listed as 11.01%.
Consider “18: tropomyosin-derived 15-mer QLENDLDQVQESLLK [Peptide 18]”, for which the “Binding score (relative binding affinity)” value in assay [10] is recorded as not above 10%. In assay [6], the Binding score is given as 9.10 ^a %.
Take “21: tropomyosin-derived 15-mer QESLLKANIQLVEKD [Peptide 21]”: the Binding score in assay [11] is listed as 8.32 ^a %.
“24: tropomyosin-derived 15-mer QLVEKDKALSNAEGE [Peptide 24]”: the Binding score worked out at 45.59% in [7] and 20.62% in assay [6].
For “29: tropomyosin-derived 15-mer VAALNRRIQLLEEDL [Peptide 29]”, the Binding score in assay [1] amounted to 22.35%; in assay [5], 19.31%.
In assay [4], “34: tropomyosin-derived 15-mer ERSEERLNTATTKLA [Peptide 34]” came in with a Binding score of 22.67%.
With “36: tropomyosin-derived 15-mer LNTATTKLAEASQAA [Peptide 36]”, in assay [6], the Binding score is 43.87%.
“43: tropomyosin-derived 15-mer RKVLENRSLSDEERM [Peptide 43]”: the “Binding score (relative binding affinity)” value in [10] was not above 10%. The Binding score in assay [4] is listed as 7.11 ^a %.
Substance “49: tropomyosin-derived 15-mer ENQLKEARFLAEEAD [Peptide 49]” had a Binding score in assay [4] of 19.65%.
Take “51: tropomyosin-derived 15-mer ARFLAEEADRKYDEV [Peptide 51]”: the values for the Binding score in [7] and in [6] were 15.03% and 11.06%, respectively.
In assay [1], “53: tropomyosin-derived 15-mer EADRKYDEVARKLAM [Peptide 53]” yielded a Binding score of 13.67%.
In the case of “54: tropomyosin-derived 15-mer RKYDEVARKLAMVEA [Peptide 54]”, in [2], the Binding score is on record as 7.98 ^a %.
Substance “57: tropomyosin-derived 15-mer LAMVEADLERAEERA [Peptide 57]” returned a Binding score in assay [7] of 19.46%.
In [12], “58: tropomyosin-derived 15-mer VEADLERAEERAETG [Peptide 58]” had a Binding score of 39.12%.
Substance “63: tropomyosin-derived 15-mer ESKIVELEEELRVVG [Peptide 63]” showed a Binding score in assay [7] of 29.06%.
Consider “66: tropomyosin-derived 15-mer ELRVVGNNLKSLEVS [Peptide 66]”, for which the Binding score in assay [8] is 24.15%; in assay [6], 25.05%.
In the case of “74: tropomyosin-derived 15-mer AYKEQIKTLTNKLKA [Peptide 74]”, the Binding score was 10.94% in assay [1]; 19.28% in [2]; 14.73% in [4]; 74.20% in assay [9]; 41.94% in assay [6].
For the substance “76: tropomyosin-derived 15-mer KTLTNKLKAAEARAE [Peptide 76]”, the Binding score was determined as 89.92% in [11] and 37.57% in assay [12].
Regarding “80: tropomyosin-derived 15-mer RAEFAERSVQKLQKE [Peptide 80]”, the “Binding score (relative binding affinity)” value in [10] is not above 10%. The Binding score in assay [4] is listed as 9.26 ^a %.
Regarding Tetanus Toxoid, the “CD4 T cell proliferation (CFSE)” value in [13] is “much greater level of CD4 T cell proliferation”. For the same substance, in [14], the “Proliferative T cell response by tritiated-thymidine incorporation” value was “much higher proliferative responses”.
